ChEMBL document CHEMBL1141376, “New fluorescent adenosine A1-receptor agonists that allow quantification of ligand-receptor interactions in microdomains of single living cells” (J Med Chem, 2007)

Assays:
[1] = target: T1, Adenosine receptor A1 (Homo sapiens) (UniProt P30542); test: (§1) Agonist activity at adenosine A1 receptor assessed as inhibition of forskolin-stimulated [3H]cAMP accumulation in CHO cells; assay type: functional, cell-based; details: concentration not given here
T1 sequence (whole entry): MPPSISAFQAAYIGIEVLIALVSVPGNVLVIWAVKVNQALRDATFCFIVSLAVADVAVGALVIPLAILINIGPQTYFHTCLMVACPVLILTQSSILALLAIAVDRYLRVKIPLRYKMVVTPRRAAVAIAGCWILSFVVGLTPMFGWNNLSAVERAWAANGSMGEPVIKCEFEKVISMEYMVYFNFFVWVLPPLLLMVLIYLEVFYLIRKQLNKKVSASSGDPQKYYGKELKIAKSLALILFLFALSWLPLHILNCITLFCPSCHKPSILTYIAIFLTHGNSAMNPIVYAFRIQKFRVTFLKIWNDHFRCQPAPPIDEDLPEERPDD
How it was run: (§2)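 Clonal CHO cells stably expressing human A1 (CHO-A1H) or human A3 (CHO-A3) grown to confluence in 24-well dishes. Labelled with [3H]adenine 2 h at 37 °C in HEPES-buffered Hank's, washed, rolipram 10 µM 15 min. Agonist 5 min, then forskolin 3 µM a further 10 min. Stopped with HCl; [3H]-cAMP isolated on alumina columns, scintillation counted. pEC50 from sigmoidal fits; triplicate determinations.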

Adenosine receptor A1 [2] = target: T2, Adenosine receptor A1 (Homo sapiens, UniProt P30542); test: as §1; assay type: functional, cell-based; how it was run: as §2
T2 sequence (P30542 whole entry): T1 sequence (whole entry)

[3] = target: T1, Adenosine receptor A1 (Homo sapiens); test: (§3) Displacement of [3H]DPCPX from human adenosine A1 receptor in CHO cells; assay type: cell-based; details: concentration not given here
How it was run: (§4)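 Whole confluent CHO-A1H cells in serum-free DMEM/F12 with competing ligand plus [3H]-DPCPX 1 nM final, 2 h at 37 °C in 5% CO2. Nonspecific binding with 10 µM XAC. Washed twice with cold PBS, scintillant added, counted.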

Adenosine receptor A1 [4] = target: T2, Adenosine receptor A1; test: as §3; assay type: cell-based; how it was run: as §4
[5] = target: T1, Adenosine receptor A1 (Homo sapiens); test: Ratio of pEC50 to pKd at human adenosine A1 receptor in CHO cells; assay type: cell-based
How it was run: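 Derived as the difference between -log EC50 from forskolin (3 µM)-stimulated [3H]-cAMP inhibition in CHO-A1H cells and -log KD from inhibition of 1 nM [3H]-DPCPX binding to intact CHO-A1H cells.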

Adenosine receptor A3 = target: T3, Adenosine receptor A3 (Homo sapiens, UniProt P0DMS8); test: Activity at human adenosine A3 receptor assessed as inhibition of forskolin-stimulated cAMP accumulation in CHO cells; assay type: functional, cell-based; how it was run: as §2
T3 sequence (P0DMS8 whole entry): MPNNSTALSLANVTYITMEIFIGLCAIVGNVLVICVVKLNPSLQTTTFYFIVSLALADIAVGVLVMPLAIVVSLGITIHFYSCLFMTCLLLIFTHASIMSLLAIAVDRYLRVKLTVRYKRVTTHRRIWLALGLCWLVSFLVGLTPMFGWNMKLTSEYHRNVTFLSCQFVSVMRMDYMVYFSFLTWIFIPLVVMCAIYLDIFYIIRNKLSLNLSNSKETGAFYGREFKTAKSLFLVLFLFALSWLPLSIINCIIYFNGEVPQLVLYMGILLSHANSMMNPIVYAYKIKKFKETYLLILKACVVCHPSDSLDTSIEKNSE

Adenosine receptor A2b = target: T4, Adenosine receptor A2b (Homo sapiens, UniProt P29275); test: Activity at human adenosine A2B receptor assessed as stimulation of [3H]cAMP accumulation in CHO cells; assay type: functional, cell-based
T4 sequence (P29275 whole entry): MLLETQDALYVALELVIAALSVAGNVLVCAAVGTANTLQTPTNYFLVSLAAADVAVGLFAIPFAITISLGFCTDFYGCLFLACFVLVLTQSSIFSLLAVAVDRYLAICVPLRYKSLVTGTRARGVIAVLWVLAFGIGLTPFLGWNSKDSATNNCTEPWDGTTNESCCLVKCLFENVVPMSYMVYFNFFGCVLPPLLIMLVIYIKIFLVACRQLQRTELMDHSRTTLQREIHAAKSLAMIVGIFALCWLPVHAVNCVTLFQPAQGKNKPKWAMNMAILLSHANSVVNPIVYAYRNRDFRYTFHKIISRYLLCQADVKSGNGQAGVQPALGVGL
How it was run: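 CHO cells expressing human A2B receptor, confluent in 24-well dishes, [3H]adenine-labelled 2 h at 37 °C in HEPES-buffered Hank's, then rolipram 10 µM 15 min. Agonist added 10 min without forskolin. HCl termination, alumina-column isolation of [3H]-cAMP, scintillation counting. pEC50 by sigmoidal curve fitting; each experiment in triplicate.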

Adenosine receptor A1 [6] = target: T2, Adenosine receptor A1; test: Activity at human adenosine A1 receptor assessed as inhibition of forskolin-stimulated cAMP accumulation in CHO cells; assay type: functional, cell-based; how it was run: as §2
Adenosine receptor A2a = Adenosine receptor A2a (Homo sapiens, UniProt P29274); test: Activity at human adenosine A2A receptor assessed as stimulation of [3H]cAMP accumulation in CHO cells; assay type: functional, cell-based
Sequence of Adenosine receptor A2a (P29274 whole entry): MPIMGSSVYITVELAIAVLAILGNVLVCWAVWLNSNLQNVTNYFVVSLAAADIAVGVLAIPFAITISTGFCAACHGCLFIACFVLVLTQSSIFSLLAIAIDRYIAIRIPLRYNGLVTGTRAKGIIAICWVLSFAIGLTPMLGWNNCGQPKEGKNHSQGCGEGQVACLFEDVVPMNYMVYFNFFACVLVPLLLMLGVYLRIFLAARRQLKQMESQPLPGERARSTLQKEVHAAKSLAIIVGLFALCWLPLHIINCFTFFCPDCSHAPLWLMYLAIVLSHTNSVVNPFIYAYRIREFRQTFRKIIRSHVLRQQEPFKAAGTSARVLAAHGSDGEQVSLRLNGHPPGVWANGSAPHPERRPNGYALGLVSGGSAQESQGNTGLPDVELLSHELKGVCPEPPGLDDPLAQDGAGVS

SMILES | inhibition [1] [%] | EC50 (Adenosine receptor A1 [2]) [nM] | inhibition [3] [%] | Kd (Adenosine receptor A1 [4]) [nM] | Ratio [5] | EC50 (Adenosine receptor A3) [nM] | EC50 (Adenosine receptor A2b) [nM] | EC50 (Adenosine receptor A1 [6]) [nM] | EC50 (Adenosine receptor A2a) [nM]
CCNC(=O)[C@H]1O[C@@H](n2cnc3c(NCCCCCCCCNC(=O)CCCCCNC(=O)COc4ccc(/C=C/C5=[N+]6C(=Cc7ccc(-c8cccs8)n7[B-]6(F)F)C=C5)cc4)ncnc32)[C@H](O)[C@@H]1O | 77 | 12 |  |  |  |  |  |  | 
CCNC(=O)[C@H]1O[C@@H](n2cnc3c(NCCCNC(=O)CCCCCNC(=O)COc4ccc(/C=C/C5=[N+]6C(=Cc7ccc(-c8cccs8)n7[B-]6(F)F)C=C5)cc4)ncnc32)[C@H](O)[C@@H]1O | 92 | 0.692 | 50.9 | 245 | 2.55 |  |  |  | 
CCNC(=O)[C@H]1O[C@@H](n2cnc3c(N)ncnc32)[C@H](O)[C@@H]1O | 98 |  | 83.3 |  |  |  |  |  | 
CCNC(=O)[C@H]1O[C@@H](n2cnc3c(NCCCCNC(=O)CCCCCNC(=O)COc4ccc(/C=C/C5=[N+]6C(=Cc7ccc(-c8cccs8)n7[B-]6(F)F)C=C5)cc4)ncnc32)[C@H](O)[C@@H]1O | 99 | 3.39 | 49.3 | 158 | 1.67 | 2.69 | 2040 | 3.39 | 174
O=C(CCCCCNC(=O)COc1ccc(/C=C/C2=[N+]3C(=Cc4ccc(-c5cccs5)n4[B-]3(F)F)C=C2)cc1)NCCCCNc1ncnc2c1ncn2[C@@H]1O[C@H](CO)[C@@H](O)[C@H]1O | 96 | 5.13 | 48.1 | 224 | 1.64 |  |  |  | 
CCNC(=O)[C@H]1O[C@@H](n2cnc3c(NCCCCCNC(=O)CCCCCNC(=O)COc4ccc(/C=C/C5=[N+]6C(=Cc7ccc(-c8cccs8)n7[B-]6(F)F)C=C5)cc4)ncnc32)[C@H](O)[C@@H]1O | 96 | 0.708 |  |  |  |  |  |  | 
